Test results taken from ChEMBL document CHEMBL3044755, “5-Methyl-1,2,3-thiadiazoles synthesized via ugi reaction and their fungicidal and antiviral activities” (J Agric Food Chem, 2010).

What was measured:
Type in all cases: functional
Rhizoctonia solani = assay: Fungicidal activity against Rhizoctonia solani at 50 ug/ml by growth inhibition method; settings: read-out: GI
Method in brief: (§1)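 Mycelial growth inhibition on potato dextrose agar. The panel covered Alternaria solani, Botrytis cinerea, Cercospora arachidicola, C. beticola, Colletotrichum lagenarium, Fusarium oxysporum, Gibberella zeae, Puccinia triticina, Phytophthora infestans, Physalospora piricola, Pellicularia sasakii and Rhizoctonia solani.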

Puccinia triticina = assay: Fungicidal activity against Puccinia triticina at 50 ug/ml by growth inhibition method; settings: read-out: GI; method in brief: as §1
Thanatephorus cucumeris = assay: Fungicidal activity against Thanatephorus cucumeris at 50 ug/ml by growth inhibition method; settings: read-out: GI; method in brief: as §1
[1] = test system: Botryosphaeria berengeriana; assay: Fungicidal activity against Botryosphaeria berengeriana at 50 ug/ml by growth inhibition method; settings: read-out: GI; method in brief: as §1
Phytophthora infestans = assay: Fungicidal activity against Phytophthora infestans at 50 ug/ml by growth inhibition method; settings: read-out: GI; method in brief: as §1
Fusarium graminearum = assay: Fungicidal activity against Fusarium graminearum at 50 ug/ml by growth inhibition method; settings: read-out: GI; method in brief: as §1
Colletotrichum lagenaria = assay: Fungicidal activity against Colletotrichum lagenaria at 50 ug/ml by growth inhibition method; settings: read-out: GI; method in brief: as §1
Cercospora beticola = assay: Fungicidal activity against Cercospora beticola at 50 ug/ml by growth inhibition method; settings: read-out: GI; method in brief: as §1
Mycosphaerella arachidis = assay: Fungicidal activity against Mycosphaerella arachidis at 50 ug/ml by growth inhibition method; settings: read-out: GI; method in brief: as §1
Alternaria solani = assay: Fungicidal activity against Alternaria solani at 50 ug/ml by growth inhibition method; settings: read-out: GI; method in brief: as §1
Tobacco mosaic virus [2] = assay: In vitro antiviral activity against Tobacco mosaic virus (TMV) infected tobacco leaves at 100 ug/ml
Tobacco mosaic virus [3] = assay: In vitro antiviral activity against Tobacco mosaic virus (TMV) infected tobacco leaves at 500 ug/ml

Cc1ccc(N(C(=O)c2nnsc2C)C(C(=O)NC2CCCCC2)c2ccccc2C(F)(F)F)cc1F (stereo not drawn)
inhibition of growth at 50 µg/mL (Rhizoctonia solani): 4% | inhibition of growth at 50 µg/mL (Puccinia triticina): 0% | inhibition of growth at 50 µg/mL (Thanatephorus cucumeris): 0% | inhibition of growth at 50 µg/mL [1]: 0% | inhibition of growth at 50 µg/mL (Phytophthora infestans): 25% | inhibition of growth at 50 µg/mL (Fusarium graminearum): 0% | inhibition of growth at 50 µg/mL (Colletotrichum lagenaria): 14% | inhibition of growth at 50 µg/mL (Cercospora beticola): 25% | inhibition of growth at 50 µg/mL (Mycosphaerella arachidis): 0% | inhibition of growth at 50 µg/mL (Alternaria solani): 44% | inhibition at 100 µg/mL (Tobacco mosaic virus [2]): 31% | inhibition at 500 µg/mL (Tobacco mosaic virus [3]): 20%

Cc1ccc(N(C(=O)c2nnsc2C)C(C(=O)NC(C)C)c2ccc(C(F)(F)F)cc2)cc1F (stereo not drawn)
inhibition of growth at 50 µg/mL (Rhizoctonia solani): 15% | inhibition of growth at 50 µg/mL (Puccinia triticina): 0% | inhibition of growth at 50 µg/mL (Thanatephorus cucumeris): 11% | inhibition of growth at 50 µg/mL [1]: 0% | inhibition of growth at 50 µg/mL (Phytophthora infestans): 25% | inhibition of growth at 50 µg/mL (Fusarium graminearum): 0% | inhibition of growth at 50 µg/mL (Colletotrichum lagenaria): 0% | inhibition of growth at 50 µg/mL (Cercospora beticola): 25% | inhibition of growth at 50 µg/mL (Mycosphaerella arachidis): 0% | inhibition of growth at 50 µg/mL (Alternaria solani): 0% | inhibition at 100 µg/mL (Tobacco mosaic virus [2]): 14% | inhibition at 500 µg/mL (Tobacco mosaic virus [3]): 45%

Cc1ccc(N(C(=O)c2nnsc2C)C(C(=O)NC2CCCCC2)c2cccc([N+](=O)[O-])c2)cc1F (stereo not drawn)
inhibition of growth at 50 µg/mL (Rhizoctonia solani): 4% | inhibition of growth at 50 µg/mL (Puccinia triticina): 0% | inhibition of growth at 50 µg/mL (Thanatephorus cucumeris): 0% | inhibition of growth at 50 µg/mL [1]: 0% | inhibition of growth at 50 µg/mL (Phytophthora infestans): 44% | inhibition of growth at 50 µg/mL (Fusarium graminearum): 0% | inhibition of growth at 50 µg/mL (Colletotrichum lagenaria): 0% | inhibition of growth at 50 µg/mL (Cercospora beticola): 25% | inhibition of growth at 50 µg/mL (Mycosphaerella arachidis): 0% | inhibition of growth at 50 µg/mL (Alternaria solani): 0% | inhibition at 100 µg/mL (Tobacco mosaic virus [2]): 9% | inhibition at 500 µg/mL (Tobacco mosaic virus [3]): 57%

Cc1ccc(N(C(=O)c2nnsc2C)C(C(=O)NC2CCCCC2)c2cccc(F)c2)cc1F (stereo not drawn)
inhibition of growth at 50 µg/mL (Rhizoctonia solani): 2% | inhibition of growth at 50 µg/mL (Puccinia triticina): 0% | inhibition of growth at 50 µg/mL (Thanatephorus cucumeris): 11% | inhibition of growth at 50 µg/mL [1]: 8% | inhibition of growth at 50 µg/mL (Phytophthora infestans): 44% | inhibition of growth at 50 µg/mL (Fusarium graminearum): 9% | inhibition of growth at 50 µg/mL (Colletotrichum lagenaria): 43% | inhibition of growth at 50 µg/mL (Cercospora beticola): 25% | inhibition of growth at 50 µg/mL (Mycosphaerella arachidis): 27% | inhibition of growth at 50 µg/mL (Alternaria solani): 50% | inhibition at 100 µg/mL (Tobacco mosaic virus [2]): 52% | inhibition at 500 µg/mL (Tobacco mosaic virus [3]): 30%

Cc1ccc(N(C(=O)c2nnsc2C)C(C(=O)NC(C)C)c2ccccc2C)cc1F (stereo not drawn)
inhibition of growth at 50 µg/mL (Rhizoctonia solani): 22% | inhibition of growth at 50 µg/mL (Puccinia triticina): 0% | inhibition of growth at 50 µg/mL (Thanatephorus cucumeris): 0% | inhibition of growth at 50 µg/mL [1]: 0% | inhibition of growth at 50 µg/mL (Phytophthora infestans): 31% | inhibition of growth at 50 µg/mL (Fusarium graminearum): 27% | inhibition of growth at 50 µg/mL (Colletotrichum lagenaria): 50% | inhibition of growth at 50 µg/mL (Cercospora beticola): 0% | inhibition of growth at 50 µg/mL (Mycosphaerella arachidis): 36% | inhibition of growth at 50 µg/mL (Alternaria solani): 56% | inhibition at 100 µg/mL (Tobacco mosaic virus [2]): 36% | inhibition at 500 µg/mL (Tobacco mosaic virus [3]): 55%

Cc1ccc(N(C(=O)c2nnsc2C)C(C(=O)NC(C)C)c2cccc(F)c2)cc1F (stereo not drawn)
inhibition of growth at 50 µg/mL (Rhizoctonia solani): 43% | inhibition of growth at 50 µg/mL (Puccinia triticina): 0% | inhibition of growth at 50 µg/mL (Thanatephorus cucumeris): 0% | inhibition of growth at 50 µg/mL [1]: 0% | inhibition of growth at 50 µg/mL (Phytophthora infestans): 19% | inhibition of growth at 50 µg/mL (Fusarium graminearum): 5% | inhibition of growth at 50 µg/mL (Colletotrichum lagenaria): 57% | inhibition of growth at 50 µg/mL (Cercospora beticola): 25% | inhibition of growth at 50 µg/mL (Mycosphaerella arachidis): 27% | inhibition of growth at 50 µg/mL (Alternaria solani): 44% | inhibition at 100 µg/mL (Tobacco mosaic virus [2]): 50% | inhibition at 500 µg/mL (Tobacco mosaic virus [3]): 30%

Cc1ccc(N(C(=O)c2nnsc2C)C(C(=O)NC(C)C)c2cccc(O)c2)cc1F (stereo not drawn)
inhibition of growth at 50 µg/mL (Rhizoctonia solani): 2% | inhibition of growth at 50 µg/mL (Puccinia triticina): 0% | inhibition of growth at 50 µg/mL (Thanatephorus cucumeris): 0% | inhibition of growth at 50 µg/mL [1]: 0% | inhibition of growth at 50 µg/mL (Phytophthora infestans): 38% | inhibition of growth at 50 µg/mL (Fusarium graminearum): 0% | inhibition of growth at 50 µg/mL (Colletotrichum lagenaria): 14% | inhibition of growth at 50 µg/mL (Cercospora beticola): 11% | inhibition of growth at 50 µg/mL (Mycosphaerella arachidis): 0% | inhibition of growth at 50 µg/mL (Alternaria solani): 0% | inhibition at 100 µg/mL (Tobacco mosaic virus [2]): 4% | inhibition at 500 µg/mL (Tobacco mosaic virus [3]): 20%

Cc1ccc(C(C(=O)NC(C)C)N(C(=O)c2nnsc2C)c2ccc(C)c(F)c2)cc1 (stereo not drawn)
inhibition of growth at 50 µg/mL (Rhizoctonia solani): 37% | inhibition of growth at 50 µg/mL (Puccinia triticina): 14% | inhibition of growth at 50 µg/mL (Thanatephorus cucumeris): 11% | inhibition of growth at 50 µg/mL [1]: 0% | inhibition of growth at 50 µg/mL (Phytophthora infestans): 13% | inhibition of growth at 50 µg/mL (Fusarium graminearum): 0% | inhibition of growth at 50 µg/mL (Colletotrichum lagenaria): 29% | inhibition of growth at 50 µg/mL (Cercospora beticola): 25% | inhibition of growth at 50 µg/mL (Mycosphaerella arachidis): 45% | inhibition of growth at 50 µg/mL (Alternaria solani): 31% | inhibition at 100 µg/mL (Tobacco mosaic virus [2]): 7% | inhibition at 500 µg/mL (Tobacco mosaic virus [3]): 31%

Cc1ccc(N(C(=O)c2nnsc2C)C(C(=O)NC2CCCCC2)c2ccc([N+](=O)[O-])cc2)cc1F (stereo not drawn)
inhibition of growth at 50 µg/mL (Rhizoctonia solani): 2% | inhibition of growth at 50 µg/mL (Puccinia triticina): 0% | inhibition of growth at 50 µg/mL (Thanatephorus cucumeris): 0% | inhibition of growth at 50 µg/mL [1]: 0% | inhibition of growth at 50 µg/mL (Phytophthora infestans): 50% | inhibition of growth at 50 µg/mL (Fusarium graminearum): 0% | inhibition of growth at 50 µg/mL (Colletotrichum lagenaria): 14% | inhibition of growth at 50 µg/mL (Cercospora beticola): 25% | inhibition of growth at 50 µg/mL (Mycosphaerella arachidis): 45% | inhibition of growth at 50 µg/mL (Alternaria solani): 0% | inhibition at 100 µg/mL (Tobacco mosaic virus [2]): 8% | inhibition at 500 µg/mL (Tobacco mosaic virus [3]): 70%
